# The source made the active and inactive calls. The rule behind the calls is not given here.
# Assays:
# [1] = system: Candida albicans; assay: Synergistic antifungal activity against Candida albicans assessed as FICI in presence of fluconazole incubated for 24 hrs by two fold serial dilution method
# [2] = system: Candida tropicalis; assay: Antifungal activity against Candida tropicalis assessed as reduction in fungal cell viability in presence of fluconazole incubated for 24 hrs by two fold serial dilution method
# [3] = system: Staphylococcus aureus; assay: Antibacterial activity against Staphylococcus aureus assessed as reduction in bacterial cell viability incubated for 24 hrs by two fold serial dilution method; assay type: functional
# Method in brief: (§1)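 Broth two-fold serial dilution run to CLSI guidelines. Chloromycin, norfloxacin and fluconazole served as reference drugs.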
# [4] = system: Klebsiella pneumoniae; assay: Synergistic antibacterial activity against Klebsiella pneumoniae assessed as FICI in presence of cefixime incubated for 24 hrs by two fold serial dilution method; assay type: functional
# [5] = system: Staphylococcus aureus; assay: Antibacterial activity against Staphylococcus aureus ATCC 29213 assessed as reduction in bacterial cell viability incubated for 24 hrs by two fold serial dilution method; assay type: functional; details: ATCC 29213, 24 h
# Method in brief: as §1
# [6] = target: T1, Albumin (Homo sapiens, UniProt P02768); assay: Binding affinity to HSA assessed as change in gibbs free energy at 286 K by Van't Hoff plot analysis; assay type: ADME; details: isolated protein
# T1 sequence (P02768 whole entry): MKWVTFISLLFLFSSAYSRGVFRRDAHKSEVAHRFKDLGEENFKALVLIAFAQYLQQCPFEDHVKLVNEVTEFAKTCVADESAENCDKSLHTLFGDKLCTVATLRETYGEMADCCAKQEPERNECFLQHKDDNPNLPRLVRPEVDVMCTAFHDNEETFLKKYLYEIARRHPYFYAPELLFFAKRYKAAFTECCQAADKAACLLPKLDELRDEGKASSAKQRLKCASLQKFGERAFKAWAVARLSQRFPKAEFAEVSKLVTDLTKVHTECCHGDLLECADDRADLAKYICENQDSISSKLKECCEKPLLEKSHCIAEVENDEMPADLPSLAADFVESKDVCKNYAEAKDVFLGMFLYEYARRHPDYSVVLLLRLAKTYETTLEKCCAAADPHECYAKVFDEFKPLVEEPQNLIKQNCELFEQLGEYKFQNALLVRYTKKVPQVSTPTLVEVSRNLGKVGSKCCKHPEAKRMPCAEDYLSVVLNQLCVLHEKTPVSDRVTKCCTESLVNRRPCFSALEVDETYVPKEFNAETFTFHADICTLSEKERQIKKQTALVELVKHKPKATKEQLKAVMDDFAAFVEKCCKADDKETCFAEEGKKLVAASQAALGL
# [7] = system: Enterococcus faecalis; assay: Antibacterial activity against Enterococcus faecalis assessed as reduction in bacterial cell viability incubated for 24 hrs by two fold serial dilution method; assay type: functional
# Method in brief: as §1
# [8] = system: Staphylococcus aureus; assay: Antibacterial activity against Staphylococcus aureus assessed as reduction in bacterial cell viability in presence of cefixime incubated for 24 hrs by two fold serial dilution method; assay type: functional
# [9] = system: Calf thymus DNA; assay: Binding affinity to calf thymus DNA by UV-visible spectrophotometric method; assay type: nucleic-acid assay; details: Bos taurus
# [10] = system: Escherichia coli; assay: Antibacterial activity against Escherichia coli assessed as reduction in bacterial cell viability incubated for 24 hrs by two fold serial dilution method; assay type: functional
# Method in brief: as §1
# [11] = target: T1, Albumin; assay: Binding affinity to HSA assessed as change in entropy at 298 K by Van't Hoff plot analysis; assay type: ADME; details: isolated protein
# [12] = system: Staphylococcus aureus; assay: Induction of membrane permeabilization in methicillin resistant Staphylococcus aureus assessed as increase in fluorescence intensity at 12 times of MIC incubated for 2 hr by propidium iodide staining based fluorescence microscopy; assay type: functional, organism-based
# Method in brief: (§2)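 MRSA cells were treated with the compound and stained with propidium iodide, which enters cells with damaged membranes and fluoresces on binding DNA. Fluorescence intensity was followed over time against untreated bacteria.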
# [13] = system: Candida albicans; assay: Antifungal activity against Candida albicans assessed as reduction in fungal cell viability in presence of fluconazole incubated for 24 hrs by two fold serial dilution method
# [14] = system: Candida albicans; assay: Antifungal activity against Candida albicans assessed as reduction in fungal cell viability incubated for 24 hrs by two fold serial dilution method; assay type: functional
# Method in brief: as §1
# [15] = target: T1, Albumin; assay: Binding affinity to HSA assessed as change in gibbs free energy at 310 K by Van't Hoff plot analysis; assay type: ADME; details: isolated protein
# [16] = system: Staphylococcus aureus; assay: Antibacterial activity against methicillin resistant Staphylococcus aureus assessed as fold change after 16 serial passages at 0.5 times of MIC incubated for 12 hrs by sequential passaging method; assay type: functional
# [17] = system: Calf thymus DNA; assay: Competitive binding affinity to calf thymus DNA assessed as inhibition of binding of neutral red by UV-visible spectrophotometric method; assay type: nucleic-acid assay; details: Bos taurus
# [18] = system: Staphylococcus aureus; assay: Synergistic antibacterial activity against Staphylococcus aureus assessed as FICI in presence of cefixime incubated for 24 hrs by two fold serial dilution method; assay type: functional
# [19] = target: T1, Albumin; assay: Binding affinity to HSA assessed as quenching constant at 286 K by fluorescence spectroscopy; assay type: ADME; details: isolated protein
# [20] = system: Klebsiella pneumoniae; assay: Antibacterial activity against Klebsiella pneumoniae assessed as reduction in bacterial cell viability incubated for 24 hrs by two fold serial dilution method; assay type: functional
# Method in brief: as §1
# [21] = target: T1, Albumin; assay: Binding affinity to HSA assessed as Stern-Volmer quenching constant at 298 K by fluorescence spectroscopy; assay type: ADME; details: isolated protein
# [22] = system: Candida tropicalis; assay: Synergistic antifungal activity against Candida tropicalis assessed as FICI in presence of fluconazole incubated for 24 hrs by two fold serial dilution method
# [23] = system: Staphylococcus aureus; assay: Potency index, ratio of MIC of chloromycin to MIC of compound for antibacterial activity against methicillin resistant Staphylococcus aureus N315 assessed as reduction in bacterial cell viability incubated for 24 hrs by two fold serial dilution method; assay type: functional
# [24] = system: Aspergillus fumigatus; assay: Antifungal activity against Aspergillus fumigatus assessed as reduction in fungal cell viability incubated for 24 hrs by two fold serial dilution method; assay type: functional
# Method in brief: as §1
# [25] = system: Pseudomonas aeruginosa; assay: Antibacterial activity against Pseudomonas aeruginosa ATCC 27853 assessed as reduction in bacterial cell viability incubated for 24 hrs by two fold serial dilution method; assay type: functional; details: ATCC 27853, 24 h
# Method in brief: as §1
# [26] = target: T1, Albumin; assay: Binding affinity to HSA assessed as binding constant at 286 K by fluorescence spectroscopy based Scatchard method; assay type: ADME; details: isolated protein
# [27] = system: Staphylococcus aureus; assay: Antibacterial activity against methicillin resistant Staphylococcus aureus N315 assessed as reduction in bacterial cell viability incubated for 24 hrs by two fold serial dilution method; assay type: functional; details: N315, 24 h
# Method in brief: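 MIC by two-fold serial dilution following CLSI, with chloromycin and norfloxacin as reference drugs.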
# [28] = system: Candida albicans; assay: Antifungal activity against Candida albicans ATCC 90023 assessed as reduction in fungal cell viability incubated for 24 hrs by two fold serial dilution method; assay type: functional; details: ATCC 90023, 24 h
# Method in brief: as §1
# [29] = target: T1, Albumin; assay: Binding affinity to HSA assessed as quenching constant at 298 K by fluorescence spectroscopy; assay type: ADME; details: isolated protein
# [30] = system: Escherichia coli; assay: Antibacterial activity against Escherichia coli ATCC 25922 assessed as reduction in bacterial cell viability incubated for 24 hrs by two fold serial dilution method; assay type: functional; details: ATCC 25922, 24 h
# Method in brief: as §1
# [31] = target: T1, Albumin; assay: Binding affinity to HSA assessed as binding constant at 298 K by fluorescence spectroscopy based Scatchard method; assay type: ADME; details: isolated protein
# [32] = system: Acinetobacter baumannii; assay: Antibacterial activity against Acinetobacter baumannii assessed as reduction in bacterial cell viability incubated for 24 hrs by two fold serial dilution method; assay type: functional
# Method in brief: as §1
# [33] = target: T1, Albumin; assay: Binding affinity to HSA assessed as quenching constant at 310 K by fluorescence spectroscopy; assay type: ADME; details: isolated protein
# [34] = system: Staphylococcus aureus; assay: Induction of membrane permeabilization in methicillin resistant Staphylococcus aureus assessed as increase in fluorescence intensity steady state at 12 times of MIC after 100 mins by propidium iodide staining based fluorescence microscopy; assay type: functional, organism-based
# Method in brief: as §2
# [35] = system: Candida tropicalis; assay: Antifungal activity against Candida tropicalis assessed as reduction in fungal cell viability incubated for 24 hrs by two fold serial dilution method; assay type: functional
# Method in brief: as §1
# [36] = system: Staphylococcus aureus; assay: Antibacterial activity against Staphylococcus aureus ATCC 25923 assessed as reduction in bacterial cell viability incubated for 24 hrs by two fold serial dilution method; assay type: functional; details: ATCC 25923, 24 h
# Method in brief: as §1
# [37] = Cytotoxicity against human A549 cells assessed as cell viability upto 139.52 uM incubated for 24 hrs by MTT assay relative to control; assay type: cell-based; details: read-out: Activity
# Method in brief: (§3)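 MTT viability assay in A549 and BEAS-2B cells, with doxorubicin at 0.50 μM as positive control. Viability is plotted with standard deviation from three independent experiments.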
# [38] = target: T1, Albumin; assay: Binding affinity to HSA assessed as change in enthalpy at 298 K by Van't Hoff plot analysis; assay type: ADME; details: isolated protein
# [39] = target: T1, Albumin; assay: Binding affinity to HSA assessed as change in gibbs free energy at 298 K by Van't Hoff plot analysis; assay type: ADME; details: isolated protein
# [40] = system: Candida parapsilosis; assay: Antifungal activity against Candida parapsilosis ATCC 22019 assessed as reduction in fungal cell viability incubated for 24 hrs by two fold serial dilution method; details: Lodderomyces parapsilosis, ATCC 22019, 24 h
# [41] = target: T1, Albumin; assay: Binding affinity to HSA assessed as Stern-Volmer quenching constant at 310 K by fluorescence spectroscopy; assay type: ADME; details: isolated protein
# [42] = system: Pseudomonas aeruginosa; assay: Antibacterial activity against Pseudomonas aeruginosa assessed as reduction in bacterial cell viability incubated for 24 hrs by two fold serial dilution method; assay type: functional
# Method in brief: as §1
# [43] = system: Klebsiella pneumoniae; assay: Antibacterial activity against Klebsiella pneumoniae assessed as reduction in bacterial cell viability in presence of cefixime incubated for 24 hrs by two fold serial dilution method; assay type: functional
# [44] = system: Staphylococcus aureus; assay: Potency index, ratio of MIC of norfloxacin to MIC of compound for antibacterial activity against methicillin resistant Staphylococcus aureus N315 assessed as reduction in bacterial cell viability incubated for 24 hrs by two fold serial dilution method; assay type: functional
# [45] = Cytotoxicity against human BEAS2B cells assessed as cell viability upto 139.52 uM incubated for 24 hrs by MTT assay relative to control; assay type: cell-based; details: BEAS-2B cells, read-out: Activity
# Method in brief: as §3
# [46] = target: T1, Albumin; assay: Binding affinity to HSA assessed as Stern-Volmer quenching constant at 286 K by fluorescence spectroscopy; assay type: ADME; details: isolated protein
# [47] = system: Staphylococcus aureus; assay: Antibacterial activity against methicillin resistant Staphylococcus aureus N315 assessed as reduction in bacterial cell viability in presence of cefixime incubated for 24 hrs by two fold serial dilution method; assay type: functional; details: N315, 24 h
# [48] = system: Staphylococcus aureus; assay: Antibacterial activity against methicillin resistant Staphylococcus aureus assessed as change in drug resistance after 16 serial passages in presence of cefixime at 0.5 times of MIC incubated for 12 hrs by serial dilution method; assay type: functional, organism-based
# [49] = target: T1, Albumin; assay: Binding affinity to HSA assessed as binding constant at 310 K by fluorescence spectroscopy based Scatchard method; assay type: ADME; details: isolated protein
smiles,measurement,setting,value
CCn1cc(-c2csc(N)n2)c(=O)c2cc(F)c(N3CCN(C/C(C)=N/OC)CC3)cc21,fractional inhibitory concentration index (FICI),[1],0.281
same,MIC,[2],17.4 µM
same,MIC,[3],35 µM
same,fractional inhibitory concentration index (FICI),[4],0.625
same,MIC,[5],140 µM
same,deltaG,[6],-6.5084 kcal/mol
same,MIC,[7],70 µM
same,MIC,[8],8.72 µM
same,K,[9],2.51 ×10⁴ L/mol
same,MIC,[10],70 µM
same,deltaS,[11],-6.247 J/mol.K
same,Activity,[12],Active
same,MIC,[13],2.18 µM
same,MIC,[14],70 µM
same,deltaG,[15],-6.4725 kcal/mol
same,fold change (FC),[16],inactive
same,Activity,[17],Active
same,fractional inhibitory concentration index (FICI),[18],0.5
same,Kq,[19],2.95 ×10¹³ L/mol/s
same,MIC,[20],70 µM
same,KSV,[21],1.79 ×10⁵ L/mol
same,fractional inhibitory concentration index (FICI),[22],1.25
same,Ratio,[23],5
same,MIC,[24],35 µM
same,MIC,[25],35 µM
same,Kb,[26],1.81 ×10⁵ L/mol
same,MIC,[27],9 µM
same,MIC,[28],17 µM
same,Kq,[29],2.8 ×10¹³ L/mol/s
same,MIC,[30],35 µM
same,Kb,[31],1.63 ×10⁵ L/mol
same,MIC,[32],279 µM
same,Kq,[33],2.45 ×10¹³ L/mol/s
same,Activity,[34],Active
same,MIC,[35],70 µM
same,MIC,[36],17 µM
same,viability at 24 h,[37],> 75%
same,deltaH,[38],-6.9355 kcal/mol
same,deltaG,[39],-6.4904 kcal/mol
same,MIC,[40],70 µM
same,KSV,[41],1.57 ×10⁵ L/mol
same,MIC,[42],70 µM
same,MIC,[43],8.72 µM
same,Ratio,[44],2
same,viability at 24 h,[45],> 75%
same,KSV,[46],1.89 ×10⁵ L/mol
same,MIC,[47],4.36 µM
same,Activity,[48],inactive
same,Kb,[49],1.44 ×10⁵ L/mol
CCn1cc(-c2csc(N)n2)c(=O)c2cc(F)c(N3CCN(C/C(=N/OC)c4ccc(F)cc4F)CC3)cc21,MIC,[3],460 µM
same,MIC,[5],460 µM
same,MIC,[7],460 µM
same,MIC,[10],460 µM
same,MIC,[14],920 µM
same,MIC,[20],460 µM
same,MIC,[24],460 µM
same,MIC,[25],460 µM
same,MIC,[27],230 µM
same,MIC,[28],460 µM
same,MIC,[30],460 µM
same,MIC,[32],460 µM
same,MIC,[35],460 µM
same,MIC,[36],460 µM
same,MIC,[40],920 µM
same,MIC,[42],460 µM
